From publication PMC11610768 (The AAPS journal, 2023)
Like-named read-outs stand apart in the source and are kept apart here.

Columns and labels:
[1] = system: cyclin D1 in A2780 cells; test: Concentration-dependent changes in cyclin D1 in A2780 cells; type: cell-based, human; conditions: 24 h exposure, 1-15 µM, ELISA
Outline: (§1)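 Cells grown in RPMI 1640 with 10% FBS and 1% antibiotic-antimycotic, seeded overnight at 37°C, 5% CO2, then exposed to test compound (DMSO) at 0–15 µM for 24 h. SKOV3 only: 2–24 h time course at 2.5 and 10 µM, and washout after 24 h at 10 µM with recovery at 4, 8, 24 h. Cyclin D1 measured by sandwich ELISA (5 µg protein, duplicates, OD 450 nm) and by western blot (20 µg lysate, β-actin reprobe).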

[2] = system: cyclin D1 in SKOV3 cells; test: Concentration- and time-dependent changes in cyclin D1 in SKOV3 cells; type: cell-based, human
Outline: as §1

[3] = system: mortalin; test: Western blot of total mortalin in ovarian cancer cells; type: cell-based, human
[4] = type: in vivo, mice
Outline: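 Tumour-bearing nude mice (intraperitoneal SKOV3) received 60 mg/kg oral daily for 7 days in 30% Kolliphor HS 15. Saphenous blood was taken at 1, 4, 6, 8, 12 h after the first dose and at troughs 24–144 h, with 3 mice per point in rotating subgroups. Tissues were taken after the last dose. For HPLC-UV, plasma or tissue homogenate (3 mL/g phosphate buffer, pH 7.4) plus internal standard underwent acetonitrile precipitation, centrifugation and filtration. LLOQ 5 ng/mL; values given as mean ± SD.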

[5] = system: cyclin D1 in SKOV3 tumors; test: Cyclin D1 in SKOV3 xenograft tumors; type: in vivo, mice; conditions: 60 mg/kg oral once daily, observed at 12 h
Outline: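 Female athymic nude mice (Foxn1nu, 6–8 weeks) were given intraperitoneal SKOV3-luc cells, and tumours were confirmed after about 3 weeks. Dosing: 60 mg/kg oral, daily for 7 days, as a suspension in 30% Kolliphor HS 15 (6 mg/mL, 10 mL/kg); vehicle controls, n = 3. Tumours were taken after the last dose; archived 24-h single-dose tumours were also used. Lysate (5 µg protein) run in a total cyclin D1 sandwich ELISA in duplicate, read at OD 450 nm.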

[6] = system: ccK18; test: ccK18 quantification in mouse plasma; type: in vivo, mice; conditions: single IV dose 10 mg/kg, 2–4 h after dosing; vehicle approx 700 U/L
[7] = single oral dose study, tumor-bearing mice; cited from earlier work
[8] = system: xenograft tumor models; conditions: 60 mg/kg QD; cited from earlier work
[9] = system: colorectal tumors; conditions: APCmin/+ mouse, cited from earlier work
[10] = animal models; cited from earlier work
[11] = 60 mg/kg oral once daily for seven days
[12] = 60 mg/kg oral once daily, at 1 h

SMILES: CC1(C)CC(C)(C)c2cc(NC(=S)Nc3ccc([N+](=O)[O-])cc3)ccc2S1 [SHetA2]
- maximum inhibition of cyclin D1 levels [1]: ~ 80%
- cyclin D1 level restored, of baseline ([2]; 24 h after drug removal, after 24 h exposure to 10 µM): over 80%
- IC50 ([2]; Homo sapiens, SK-OV-3, read-out: IC50 of cyclin D1 reduction): 4 to 5 µM
- maximum inhibition of cyclin D1 levels ([2]; SKOV3 cells, 24 h exposure, 1-15 µM, ELISA): ~ 70%
- time at which cyclin D1 levels began to recover after drug removal ([2]; after 24 h exposure to 10 µM, drug removed from culture medium): 4 h
- cyclin D1 reduction / inhibition observed ([2]; cancer cells (cell line not named at the place), dose-dependent): up to 70%
- effect on total mortalin levels [3]: no effect
- accumulation of the drug in plasma [4, 11]: No significant accumulation
- mean trough concentrations in the plasma [4, 11]: 18.8 ± 6.6 ng/mL
- peak tumor concentration [4, 12]: around 4,000 ng/ml
- peak tumor concentration (equivalent) [4, 12]: ~ 10 µM
- maximum reduction in cyclin D1 in tumor [5]: ~ 70%
- peak plasma ccK18 level [6]: 913 U/L
- elimination half-life [7]: 4.5 h
- antitumor activity [8]: 40–60%
- reduction of cyclin D1 in the tumors ([9]; 30 mg/kg QD): 50%
- reduction of cyclin D1 in the tumors ([9]; 60 mg/kg QD): 90%
- reduction of incidence of colorectal tumors ([9]; QD doses of 30 or 60 mg/kg): over 50%
- adverse effects in genetic toxicology assays and toxicity tests [10]: no adverse effects observed
